Usually MIC stands for the least concentration at which growth counts as inhibited. Read a low MIC as a more susceptible organism.

Type in all cases: functional
Test [1] in a line: Antibacterial activity against Staphylococcus albus. The essentials:
(§1)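 Broth-based antibacterial test run in LB broth, with puramycin as the reference agent.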

Test [2] concerns Saccharomyces cerevisiae. Kind of test: Antifungal activity against Saccharomyces cerevisiae. The gist of the method:
(§2)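 Yeasts were tested in YPD broth, with amphotericin B as the reference antifungal.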

The test system of test [3] is Bacillus subtilis. The test can be described thus: Antibacterial activity against Bacillus subtilis. The gist of the method: as §1
In test [4] the test system is Candida albicans. Kind of test: Antifungal activity against Candida albicans ATCC 90028. The gist of the method:
as §2

Test [5] concerns Escherichia coli. The test can be described thus: Antibacterial activity against Escherichia coli ESS K12. The essentials: as §1

Converted amounts (≈) assume the structure as drawn.

Turning to `[C-]#[N+][C@@H]1[C@@H]2c3c(C(C)(C)C=C)[nH]c4cccc(c34)C(C)(C)[C@H]2CC[C@]1(C)C=C`, the MIC in test [1] was 0.625 µg/mL (≈ 1.68 µM); in test [2], 5 µg/mL (≈ 13.4 µM); in test [3], 1.25 µg/mL (≈ 3.36 µM); in test [4], 6.25 µg/mL (≈ 16.8 µM); in test [5] it was 10 µg/mL (≈ 26.8 µM).
Regarding `C=C[C@@]1(C)CC[C@@H]2C(C)(C)c3cccc4[nH]c5c(c34)[C@@]2(O)[C@]1(C#N)[C@H]1O[C@H]1C5(C)C` [AMBIGUINE I ISONITRILE], the MIC in test [1] was 0.078 µg/mL (≈ 0.194 µM); in test [2], 0.312 µg/mL (≈ 0.775 µM); in test [3], 0.312 µg/mL (≈ 0.775 µM); in test [4] it was 0.39 µg/mL (≈ 0.969 µM); in test [5], 2.5 µg/mL (≈ 6.21 µM).
On to `C[C@@H]1[C@H](O)[C@@H](C)/C=C/C=C/C=C/C=C/C=C/C=C/C=C/[C@H](O[C@@H]2O[C@H](C)[C@@H](O)[C@H](N)[C@@H]2O)C[C@@H]2O[C@](O)(C[C@@H](O)C[C@@H](O)[C@H](O)CC[C@@H](O)C[C@@H](O)CC(=O)O[C@H]1C)C[C@H](O)[C@H]2C(=O)O` [AMPHOTERICIN B], for which it took 1.56 µg/mL (≈ 1.69 µM) to inhibit growth in test [4] (MIC).
In test [2], `COc1ccc(C[C@H](N)C(=O)N[C@H]2[C@@H](O)[C@H](n3cnc4c(N(C)C)ncnc43)O[C@@H]2CO)cc1` [PUROMYCIN] gave an MIC of 0.312 µg/mL (≈ 0.662 µM).
Regarding `CN[C@@H]1[C@H](O[C@H]2[C@H](O[C@H]3[C@H](O)[C@@H](O)[C@H](N=C(N)N)[C@@H](O)[C@@H]3N=C(N)N)O[C@@H](C)[C@]2(O)C=O)O[C@@H](CO)[C@H](O)[C@H]1O` [STREPTOMYCIN], the MIC stood at 0.156 µg/mL (≈ 0.268 µM) in test [1], 2.5 µg/mL (≈ 4.3 µM) in test [3] and 0.312 µg/mL (≈ 0.536 µM) in test [5].
